One block for each compound: values may come before it.
Columns and labels:
PAD2 [1] = molecular target: T1, PAD2 (Homo sapiens, UniProt Q9Y2J8); test: Target engagement assay with HEK293T/PAD2 cells; format: cell-based
PAD1 = PAD1 inactivation kinetics; format: biochemical
Summary of the method: (§1)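 Purified PAD enzyme (2.0 μM) was preincubated at 37 °C with various inactivator concentrations in 50 mM HEPES pH 7.6, 10 mM CaCl2 and 2 mM DTT. Aliquots taken over time were added to the same buffer containing 10 mM BAEE, run for 15 min, then quenched in liquid nitrogen. Citrulline was measured by COLDER. k_obs came from exponential decay fits, and k_inact and K_I from saturation fits. At least duplicate.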

PAD4 = PAD4 inactivation kinetics; format: biochemical
Summary of the method: as §1

PAD2 [2] = molecular target: T1, PAD2; test: PAD2 inactivation kinetics; format: biochemical; conditions: for PAD2 potency: as compared to BB-F-amidine (4a) and BB-Cl-amidine (4b); for fold increase in PAD2 potency and selectivity: relative to Cl-amidine; for fold more potent PAD2 inhibitor in vitro: than BB-Cl-amidine (4b); for PAD2-selectivity: up to, other isozyme not named; for fold decrease in PAD2 potency: compared to 30a
Summary of the method: as §1

HEK293T cells = test: Cytotoxicity study; format: cell-based, human; conditions: than BB-Cl-amidine (4b)
Summary of the method: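 Human HEK293T cells were plated at 2.5 × 10⁶ cells/well. Next day they were exposed for 24 h to DMSO, Triton X-100, or a range of test-compound concentrations. Viability was read by XTT absorbance at 475 nm. EC50 came from an eight-point dose-response fit with range, slope factor and background terms.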

HEK293T/PAD2 cells = test: Cellular uptake assay; format: in vitro ADME, human
Summary of the method: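 HEK293T/PAD2 cells in HBS with 2 mM CaCl2 were treated with 0.5 μM ionomycin and test compound at 25 μM, as in the target engagement protocol. Cells were scraped, washed 4× with HBS, extracted in acetonitrile by sonication for 1 h at 0 °C, then cleared, filtered and analysed by LCMS. Analyte peak area was compared with the peak area of 25 μM compound injected directly.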

[3] = as compared to BB-F-amidine (4a)
[4] = as compared to BB-Cl-amidine (4b)

T1 sequence (Q9Y2J8 whole entry): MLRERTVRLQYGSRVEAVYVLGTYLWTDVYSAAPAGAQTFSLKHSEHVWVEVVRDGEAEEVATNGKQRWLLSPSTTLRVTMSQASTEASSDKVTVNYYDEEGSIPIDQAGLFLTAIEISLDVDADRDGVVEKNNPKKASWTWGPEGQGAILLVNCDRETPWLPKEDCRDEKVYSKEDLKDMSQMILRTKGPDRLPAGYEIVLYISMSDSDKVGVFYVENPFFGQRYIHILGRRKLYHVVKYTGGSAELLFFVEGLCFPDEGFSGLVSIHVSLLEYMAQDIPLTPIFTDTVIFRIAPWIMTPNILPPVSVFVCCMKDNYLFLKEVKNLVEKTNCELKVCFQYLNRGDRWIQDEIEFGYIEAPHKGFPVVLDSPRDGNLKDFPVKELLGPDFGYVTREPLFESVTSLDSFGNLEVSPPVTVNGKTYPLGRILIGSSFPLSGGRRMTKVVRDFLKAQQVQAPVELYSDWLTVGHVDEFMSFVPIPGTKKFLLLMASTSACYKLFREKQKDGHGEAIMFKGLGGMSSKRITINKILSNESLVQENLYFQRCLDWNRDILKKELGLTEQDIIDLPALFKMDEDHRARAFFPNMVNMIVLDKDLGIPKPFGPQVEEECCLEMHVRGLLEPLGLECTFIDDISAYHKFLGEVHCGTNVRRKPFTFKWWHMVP

fold less potent in the target engagement assay (PAD2 [1]; than BB-Cl-amidine (4b)): ~ 3 fold
SMILES: N=C(CF)NCCC[C@H](NC(=O)c1ccc(-c2ccccc2)cc1)c1nc2ccccc2[nH]1 [4a]

PAD2 potency (PAD2 [2]): relatively unaffected
SMILES: N=C(CF)NCCC[C@H](NC(=O)c1ccccc1C(=O)O)c1nc2ccccc2[nH]1 [9a]
fold increase in PAD1 inhibition (PAD1; [3]): 18 fold
fold increase in PAD4 inhibition (PAD4; [3]): 6.5 fold

PAD2 potency (PAD2 [2]): relatively unaffected
SMILES: N=C(CCl)NCCC[C@H](NC(=O)c1ccccc1C(=O)O)c1nc2ccccc2[nH]1 [9b]
fold increase in PAD1 inhibition (PAD1; [4]): 1.8 fold
fold increase in PAD4 inhibition (PAD4; [4]): 2.3 fold

fold increase in PAD2 inhibition (PAD2 [2]; [3]): 26 fold
SMILES: CCn1c([C@H](CCCNC(=N)CF)NC(=O)c2ccccc2C(=O)O)nc2ccccc21 [11a]

fold increase in PAD2 inhibition (PAD2 [2]; as compared to 9a): ~ 7 fold
fold increase in PAD2 inhibition (PAD2 [2]; [3]): ~ 9 fold
SMILES: N=C(CF)NCCC[C@H](NC(=O)c1cccc2c1C(=O)NC2)c1nc2ccccc2[nH]1 [14a]
fold increase in PAD4 inhibition (PAD4; as compared to 9a): ~ 1.4 fold

occupancy of PAD2 (PAD2 [1]; at 25 μM, HEK293T/PAD2 cells): roughly half as potent
fold increase in PAD2 inhibition (PAD2 [2]; as compared to 9a): ~ 41 fold
fold increase in PAD2 inhibition (PAD2 [2]; [3]): ~ 51 fold
SMILES: CCn1c([C@H](CCCNC(=N)CF)NC(=O)c2cccc3c2C(=O)NC3)nc2ccccc21 [16a]

fold more compound able to enter HEK293T cells (HEK293T/PAD2 cells; than 41a): 6 fold
fold increase in PAD2 potency and selectivity (PAD2 [2]): > 100 fold
fold more potent PAD2 inhibitor in vitro (PAD2 [2]): 12–50 fold
PAD2-selectivity (PAD2 [2]): up to 106 fold
SMILES: COc1cccc2c1nc([C@H](CCCNC(=N)CF)NC(=O)c1cccc3c1C(=O)NC3)n2C [30a]
fold less cytotoxic (HEK293T cells): > 30 fold

fold decrease in PAD2 potency (PAD2 [2]): 4 fold
fold more potent PAD2 inhibitor in vitro (PAD2 [2]): 12–50 fold
SMILES: CCn1c([C@H](CCCNC(=N)CF)NC(=O)c2cccc3c2C(=O)NC3)nc2c(OC)cccc21 [31a]
fold less cytotoxic (HEK293T cells): > 30 fold

fold decrease in PAD2 potency (PAD2 [2]): ~ 2 fold
fold more potent PAD2 inhibitor in vitro (PAD2 [2]): 12–50 fold
SMILES: CCOc1cccc2c1nc([C@H](CCCNC(=N)CF)NC(=O)c1cccc3c1C(=O)NC3)n2C [32a]
fold less cytotoxic (HEK293T cells): > 30 fold

fold decrease in PAD2 potency (PAD2 [2]): ~ 2 fold
SMILES: CCOc1cccc2c1nc([C@H](CCCNC(=N)CCl)NC(=O)c1cccc3c1C(=O)NC3)n2C [32b]

fold more potent PAD2 inhibitor in vitro (PAD2 [2]): 12–50 fold
SMILES: COc1ccc2c(c1)nc([C@H](CCCNC(=N)CF)NC(=O)c1cccc3c1C(=O)NC3)n2C [37a]
fold less cytotoxic (HEK293T cells): > 30 fold

fold less compound internalized by the cell (HEK293T/PAD2 cells; than unsubstituted lactams 30a, 31a, 32a, and 37a, mass spectrometry): ~ 6 fold
fold increase in PAD2 inhibition (PAD2 [2]; [3]): > 300 fold
fold increase in PAD2 potency and selectivity (PAD2 [2]): > 100 fold
PAD2-selectivity (PAD2 [2]): up to 106 fold
SMILES: CCN1Cc2cccc(C(=O)N[C@@H](CCCNC(=N)CF)c3nc4c(OC)cccc4n3C)c2C1=O [41a]

fold increase in PAD2 potency and selectivity (PAD2 [2]): > 100 fold
PAD2-selectivity (PAD2 [2]): up to 106 fold
SMILES: COc1cccc2c1nc([C@H](CCCNC(=N)CF)NC(=O)c1cccc3c1C(=O)N(C)C3)n2C [49a]
